From ChEMBL document CHEMBL1134791, “2- and 3-substituted 1,4-naphthoquinone derivatives as subversive substrates of trypanothione reductase and lipoamide dehydrogenase from Trypanosoma cruzi: synthesis and correlation between redox cycling activities and in vitro cytotoxicity” (J Med Chem, 2001)

Tests used:
[1] = substrate: CC1=C(CCCCC(=O)NCCCN2CCN(CCCNC(=O)CCCCC3=C(C)C(=O)c4cccc(O)c4C3=O)CC2)C(=O)c2c(O)cccc2C1=O; assay: (§1) Vmax is the maximum velocity of the TcTR (Trypanosoma cruzi trypanothione reductase) catalyzed NADH oxidation.
[2] = substrate: CC1=C(CCCCCC(=O)NCCCNCCCNC(=O)CCCCCC2=C(C)C(=O)c3ccccc3C2=O)C(=O)c2ccccc2C1=O; assay: as §1
[3] = substrate: CC1=C(CCCCC(=O)NCCCCNCCCNC(=O)CCCCC2=C(C)C(=O)c3cccc(O)c3C2=O)C(=O)c2c(O)cccc2C1=O; assay: Vmax is the maximum velocity of the TcTR (Trypanosoma cruzi trypanothione reductase) catalyzed NADPH oxidation.
[4] = substrate: CC1=C(CCCC(=O)NCCCCNCCCNC(=O)CCCC2=C(C)C(=O)c3ccccc3C2=O)C(=O)c2ccccc2C1=O; assay: as above
[5] = substrate: CC1=C(CCCCC(=O)NCCCCNCCCNC(=O)CCCCC2=C(C)C(=O)c3ccccc3C2=O)C(=O)c2ccccc2C1=O; assay: as above
[6] = substrate: CC1=C(CCC(=O)NCCCN2CCN(CCCNC(=O)CCC3=C(C)C(=O)c4ccccc4C3=O)CC2)C(=O)c2ccccc2C1=O; assay: as above
[7] = substrate: CC1=C(CCC(=O)NCCCCNCCCNC(=O)CCC2=C(C)C(=O)c3cccc(O)c3C2=O)C(=O)c2c(O)cccc2C1=O; assay: (§2) The Michaelis-Menten constant for NADPH oxidation by TcTR (Trypanosoma cruzi trypanothione reductase)
Summary of the method: (§3)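 Recombinant TcTR (0.6 U) in 20 mM Hepes, 1 mM EDTA, 0.15 M KCl, pH 7.25 at 22 °C, with 200 µM NADPH and naphthoquinone at five concentrations (0–100 µM) in 1% DMSO. NADPH oxidation at 340 nm; intrinsic oxidase rate not subtracted. Km and Vmax from nonlinear Michaelis–Menten fit; kcat and kcat/Km calculated.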

[8] = substrate: CC1=CC(=O)c2c(O)cccc2C1=O; assay: as §2; summary of the method: as §3
[9] = substrate: CC1=C(CCCCC(=O)NCCCNCCCNC(=O)CCCCC2=C(C)C(=O)c3cccc(O)c3C2=O)C(=O)c2c(O)cccc2C1=O; assay: as §2; summary of the method: as §3
[10] = substrate: CC1=C(CCC(=O)NCCCNCCCNC(=O)CCC2=C(C)C(=O)c3cccc(O)c3C2=O)C(=O)c2c(O)cccc2C1=O; assay: as §2; summary of the method: as §3
[11] = substrate: CC1=C(CCCC(=O)NCCCN2CCN(CCCNC(=O)CCCC3=C(C)C(=O)c4cccc(O)c4C3=O)CC2)C(=O)c2c(O)cccc2C1=O; assay: as §2; summary of the method: as §3
[12] = substrate: CC1=C(CCCC(=O)NCCCCNCCCNC(=O)CCCC2=C(C)C(=O)c3cccc(O)c3C2=O)C(=O)c2c(O)cccc2C1=O; assay: as §2; summary of the method: as §3
[13] = substrate: CC1=C(CCCCCC(=O)NCCCCNCCCNC(=O)CCCCCC2=C(C)C(=O)c3ccccc3C2=O)C(=O)c2ccccc2C1=O; assay: as §2; summary of the method: as §3
[14] = substrate: CC1=C(CCCCC(=O)NCCCN2CCN(CCCNC(=O)CCCCC3=C(C)C(=O)c4cccc(O)c4C3=O)CC2)C(=O)c2c(O)cccc2C1=O; assay: as §2; summary of the method: as §3
[15] = substrate: CC1=C(CCCCCC(=O)NCCCNCCCNC(=O)CCCCCC2=C(C)C(=O)c3cccc(O)c3C2=O)C(=O)c2c(O)cccc2C1=O; assay: as §2; summary of the method: as §3
[16] = substrate: CC1=C(CCCCC(=O)NCCCCNCCCNC(=O)CCCCC2=C(C)C(=O)c3cccc(O)c3C2=O)C(=O)c2c(O)cccc2C1=O; assay: as §2; summary of the method: as §3
[17] = substrate: CC1=C(CCCC(=O)NCCCN2CCN(CCCNC(=O)CCCC3=C(C)C(=O)c4ccccc4C3=O)CC2)C(=O)c2ccccc2C1=O; assay: as §2; summary of the method: as §3
[18] = substrate: CC1=C(CCC(=O)NCCCCNCCCNC(=O)CCC2=C(C)C(=O)c3ccccc3C2=O)C(=O)c2ccccc2C1=O; assay: as §2; summary of the method: as §3
[19] = substrate: CC1=C(CCCCCC(=O)NCCCN2CCN(CCCNC(=O)CCCCCC3=C(C)C(=O)c4ccccc4C3=O)CC2)C(=O)c2ccccc2C1=O; assay: as §2; summary of the method: as §3
[20] = substrate: CC1=C(CCCC(=O)NCCCCNCCCNC(=O)CCCC2=C(C)C(=O)c3ccccc3C2=O)C(=O)c2ccccc2C1=O; assay: as §2; summary of the method: as §3
[21] = substrate: CC1=C(CCCCCC(=O)NCCCCNCCCNC(=O)CCCCCC2=C(C)C(=O)c3cccc(O)c3C2=O)C(=O)c2c(O)cccc2C1=O; assay: as §2; summary of the method: as §3
[22] = substrate: CC1=C(CCCC(=O)NCCCNCCCNC(=O)CCCC2=C(C)C(=O)c3cccc(O)c3C2=O)C(=O)c2c(O)cccc2C1=O; assay: as §2; summary of the method: as §3
[23] = substrate: CC1=C(CCC(=O)NCCCN2CCN(CCCNC(=O)CCC3=C(C)C(=O)c4cccc(O)c4C3=O)CC2)C(=O)c2c(O)cccc2C1=O; assay: as §2; summary of the method: as §3
[24] = substrate: CC1=C(CCCCC(=O)NCCCCNCCCNC(=O)CCCCC2=C(C)C(=O)c3ccccc3C2=O)C(=O)c2ccccc2C1=O; assay: as §2; summary of the method: as §3
[25] = substrate: CC1=C(CCCC(=O)NCCCNCCCNC(=O)CCCC2=C(C)C(=O)c3ccccc3C2=O)C(=O)c2ccccc2C1=O; assay: as §2; summary of the method: as §3
[26] = substrate: CC1=C(CCCCC(=O)NCCCN2CCN(CCCNC(=O)CCCCC3=C(C)C(=O)c4ccccc4C3=O)CC2)C(=O)c2ccccc2C1=O; assay: as §2; summary of the method: as §3
[27] = substrate: CC1=C(CCCCC(=O)NCCCNCCCNC(=O)CCCCC2=C(C)C(=O)c3ccccc3C2=O)C(=O)c2ccccc2C1=O; assay: as §2; summary of the method: as §3
[28] = substrate: CC1=CC(=O)c2ccccc2C1=O; assay: as §2; summary of the method: as §3
[29] = substrate: CC1=C(CCCCCC(=O)NCCCNCCCNC(=O)CCCCCC2=C(C)C(=O)c3ccccc3C2=O)C(=O)c2ccccc2C1=O; assay: as §2; summary of the method: as §3
[30] = substrate: CC1=C(CCC(=O)NCCCN2CCN(CCCNC(=O)CCC3=C(C)C(=O)c4ccccc4C3=O)CC2)C(=O)c2ccccc2C1=O; assay: as §2; summary of the method: as §3
[31] = substrate: CC1=C(CCCCCC(=O)NCCCN2CCN(CCCNC(=O)CCCCCC3=C(C)C(=O)c4cccc(O)c4C3=O)CC2)C(=O)c2c(O)cccc2C1=O; assay: as §2; summary of the method: as §3
[32] = substrate: CC1=C(CCC(=O)NCCCNCCCNC(=O)CCC2=C(C)C(=O)c3ccccc3C2=O)C(=O)c2ccccc2C1=O; assay: as §2; summary of the method: as §3

B1: Trypanothione reductase (Trypanosoma cruzi), P28593 (protein)
chain: MMSKIFDLVVIGAGSGGLEAAWNAATLYKKRVAVIDVQMVHGPPFFSALGGTCVNVGCVPKKLMVTGAQYMEHLRESAGFGWEFDRTTLRAEWKKLIAVKDEAVLNINKSYEEMFRDTEGLEFFLGWGSLESKNVVNVRESADPASAVKERLETENILLASGSWPHMPNIPGIEHCISSNEAFYLPEPPRRVLTVGGGFISVEFAGIFNAYKPKDGQVTLCYRGEMILRGFDHTLREELTKQLTANGIQILTKENPAKVELNADGSKSVTFESGKKMDFDLVMMAIGRSPRTKDLQLQNAGVMIKNGGVQVDEYSRTNVSNIYAIGDVTNRVMLTPVAINEAAALVDTVFGTNPRKTDHTRVASAVFSIPPIGTCGLIEEVASKRYEVVAVYLSSFTPLMHNISGSKYKTFVAKIITNHSDGTVLGVHLLGDNAPEIIQGVGICLKLNAKISDFYNTIGVHPTSAEELCSMRTPSYYYVKGEKMEKPSEASL
Protein B1 has a Vmax [1] of 5.13 µM/min/mg, a Vmax [2] of 0.09 µM/min/mg and a Vmax [3] of 3.11 µM/min/mg. The Vmax [4] was 2.04 µM/min/mg, the Vmax [5] was 1.11 µM/min/mg and the Vmax [6] was 0.74 µM/min/mg. It also gave a Km [7] of 48 µM, a Km [8] of 15 µM and a Km [9] of 28 µM. It also gave a Km [10] of 230 µM, a Km [11] of 52 µM and a Km [12] of 93 µM. The Km [13] was 21 µM, the Km [14] was 17 µM and the Km [15] was 28 µM. The Km [16] was 20 µM, the Km [17] was 12 µM and the Km [18] was 30 µM. The Km [19] was 12 µM, the Km [20] was 74 µM and the Km [21] was 37 µM. The Km [22] was 55 µM, the Km [23] was 78 µM and the Km [24] was 16 µM. For the same protein, the Km [25] was 23 µM, the Km [26] was 16 µM and the Km [27] was 37 µM. For the same protein, the Km [28] was 21 µM, the Km [29] was 3 µM and the Km [30] was 14 µM. For the same protein, the Km [31] was 8 µM and the Km [32] was 47 µM.
